The source made the active and inactive calls. No cut-off for these calls is given here.
Assays:
[1] = (§1) Ionotropic effect in guinea pig ventricle papillary muscles assessed as lengthening of 10% repolarized cardiac action potential duration time at 10^-6 M by microelectrode technique relative to untreated control (reference value: 52 to 54 APD10 ms) in presence of 1 x 10^-6 M IKr channel blocker Sotalol; format: functional, Cavia porcellus
[2] = (§2) Ionotropic effect in guinea pig ventricle papillary muscles assessed as lengthening of 25% repolarized cardiac action potential duration time at 10^-7 M by microelectrode technique relative to untreated control (reference value: 84 to 104 APD25 ms); format: functional, Cavia porcellus, Papillary muscle
[3] = (§3) Ionotropic effect in guinea pig ventricle papillary muscles assessed as lengthening of 50% repolarized cardiac action potential duration time at 10^-6 M by microelectrode technique relative to untreated control (reference value: 132 to 176 APD50 ms); format: functional, Cavia porcellus, Papillary muscle
[4] = as §1, with “of 25%” for “of 10%”, “at 10^-7” for “at 10^-6”, “value: 120” for “value: 52”, “to 131 APD25” for “to 54 APD10”; format: functional, Cavia porcellus
[5] = as §2, with “120” for “84”, “131” for “104”, “ms) in presence of 3.1 x 10^-6 M inward rectifier current blocker BaCl2” for “ms)”; format: functional, Cavia porcellus
[6] = Vasodilatory activity in human vena saphena magna assessed as relaxation of phenylephrine-induced smooth muscle contraction at 10^-7 to 10^-4 M; format: functional
How it was run: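 Saphenous vein rings came from 37 CABG patients. They were bathed in Tyrode's solution (mM: NaCl 137, KCl 5.4, CaCl2 1.8, MgCl2 0.9, Tris HCl 10, glucose 5; pH 7.4), equilibrated 45–60 min and washed every 15 min. Rings were precontracted with 10^-4 M phenylephrine, then given cumulative test agent at 10^-7 to 10^-4 M. Isometric relaxation was recorded, as means ± SE.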

[7] = (§4) Ionotropic effect in guinea pig ventricle papillary muscles assessed as lengthening of 10% repolarized cardiac action potential duration time at 10^-4 M by microelectrode technique relative to untreated control (reference value: 52 to 54 APD10 ms) in presence of 2 x 10^-5 M KATP channel blocker glibenclamide; format: functional, Cavia porcellus
[8] = as §4, with “25%” for “10%”, “120” for “52”, “131 APD25” for “54 APD10”; format: functional, Cavia porcellus
[9] = as §2, with “10^-5” for “10^-7”, “120” for “84”, “131” for “104”, “ms) in presence of 3.1 x 10^-6 M inward rectifier current blocker BaCl2” for “ms)”; format: functional, Cavia porcellus
[10] = as §4, with “50%” for “10%”, “180” for “52”, “192 APD50” for “54 APD10”; format: functional, Cavia porcellus
[11] = as §1, with “at 10^-7” for “at 10^-6”; format: functional, Cavia porcellus
[12] = as §4, with “25%” for “10%”, “10^-6” for “10^-4”, “120” for “52”, “131 APD25” for “54 APD10”; format: functional, Cavia porcellus
[13] = as §1, with “at 10^-5” for “at 10^-6”; format: functional, Cavia porcellus
[14] = Ionotropic effect in guinea pig right ventricle papillary muscles assessed as contraction force at 10^-7 M by force transduction assay relative to untreated control (reference value: 100%) in presence of 2 x 10^-5 M KATP channel blocker glibenclamide; format: functional, Cavia porcellus, Heart right ventricle
[15] = as §3, with “10^-7” for “10^-6”, “180” for “132”, “192” for “176”, “ms) in presence of 3.1 x 10^-6 M inward rectifier current blocker BaCl2” for “ms)”; format: functional, Cavia porcellus
[16] = Ionotropic effect in guinea pig ventricle papillary muscles assessed as lengthening of 25% repolarized cardiac action potential duration time at 10^-5 M by microelectrode technique relative to untreated control (reference value: 84 to 104 APD25 ms); format: functional, Cavia porcellus, Papillary muscle
[17] = as §4, with “90%” for “10%”, “209” for “52”, “222 APD50” for “54 APD10”; format: functional, Cavia porcellus
[18] = as §1, with “of 90%” for “of 10%”, “at 10^-5” for “at 10^-6”, “value: 209” for “value: 52”, “to 222 APD50” for “to 54 APD10”; format: functional, Cavia porcellus
[19] = as §4, with “25%” for “10%”, “10^-7” for “10^-4”, “120” for “52”, “131 APD25” for “54 APD10”; format: functional, Cavia porcellus
[20] = as §3, with “180” for “132”, “192” for “176”, “ms) in presence of 3.1 x 10^-6 M inward rectifier current blocker BaCl2” for “ms)”; format: functional, Cavia porcellus
[21] = Ionotropic effect in guinea pig right ventricle papillary muscles assessed as contraction force at 10^-7 M by force transduction assay relative to untreated control (reference value: 100%) in presence of 3.1 x 10^-6 M inward rectifier current blocker BaCl2; format: functional, Cavia porcellus, Heart right ventricle
[22] = Ionotropic effect in guinea pig ventricle papillary muscles assessed as lengthening of […] cardiac action potential duration time at 10^-5 M by microelectrode technique relative to untreated control (reference value: 37 to 47 […] ms); format: functional, Cavia porcellus, Papillary muscle
[23] = Ionotropic effect in guinea pig ventricle papillary muscles assessed as lengthening of 10% repolarized cardiac action potential duration time at 10^-4 M by microelectrode technique relative to untreated control (reference value: 37 to 47 APD10 ms); format: functional, Cavia porcellus, Papillary muscle
[24] = as §4, with “10^-6” for “10^-4”; format: functional, Cavia porcellus
[25] = as §3, with “10^-4” for “10^-6”, “180” for “132”, “192” for “176”, “ms) in presence of 3.1 x 10^-6 M inward rectifier current blocker BaCl2” for “ms)”; format: functional, Cavia porcellus
[26] = as §1, with “at 10^-4” for “at 10^-6”; format: functional, Cavia porcellus
[27] = as §1, with “of 90%” for “of 10%”, “at 10^-7” for “at 10^-6”, “value: 209” for “value: 52”, “to 222 APD50” for “to 54 APD10”; format: functional, Cavia porcellus
[28] = as §1, with “of 50%” for “of 10%”, “at 10^-4” for “at 10^-6”, “value: 180” for “value: 52”, “to 192 APD50” for “to 54 APD10”; format: functional, Cavia porcellus
[29] = Ionotropic effect in guinea pig ventricle papillary muscles assessed as lengthening of 10% repolarized cardiac action potential duration time at 10^-6 M by microelectrode technique relative to untreated control (reference value: 37 to 47 APD10 ms); format: functional, Cavia porcellus, Papillary muscle
[30] = as §3, with “90%” for “50%”, “10^-4” for “10^-6”, “209” for “132”, “222” for “176”, “ms) in presence of 3.1 x 10^-6 M inward rectifier current blocker BaCl2” for “ms)”; format: functional, Cavia porcellus
[31] = as §4, with “10^-5” for “10^-4”; format: functional, Cavia porcellus

With `CCCOCCOC(=O)C1=C(C)NC=C([N+](=O)[O-])C1c1ccccc1OC(F)F` (stereo unspecified) the Time [1] was 49 ms, the Time [2] was 112.7 ms and the Time [3] was 196 ms. For the same compound, the Time [4] was 130 ms, the Time [5] was 146.5 ms and the Activity [6] was “Active”. For the same compound, the Time [7] was 65 ms, the Time [8] was 164.8 ms and the Time [9] was 155 ms. The Time [10] was 247 ms, the Time [11] was 54.2 ms and the Time [12] was 148 ms. It also gave a Time [13] of 54.6 ms, an Activity [14] of 103% and a Time [15] of 210 ms. It also gave a Time [16] of 133 ms, a Time [17] of 276 ms and a Time [18] of 227.7 ms. For the same compound, the Time [19] was 141 ms, the Time [20] was 224 ms and the Activity [21] was 111.4%. It also gave a Time [22] of 46 ms, a Time [23] of 55.5 ms and a Time [24] of 59.6 ms. For the same compound, the Time [25] was 238 ms, the Time [26] was 55.7 ms and the Time [27] was 224.4 ms. It also gave a Time [28] of 218.9 ms, a Time [29] of 41.4 ms and a Time [30] of 267.9 ms. For the same compound, the Time [31] was 61 ms.
